Data published in ChEMBL document CHEMBL3804782, “Targeting the BACE1 Active Site Flap Leads to a Potent Inhibitor That Elicits Robust Brain Aβ Reduction in Rodents” (ACS Med Chem Lett, 2016).
Each block holds one compound with its values, some of them ahead of it. The source made the active and inactive calls. No cut-off for these calls is given here.

Legend:
Beta-secretase 1 = Beta-secretase 1 (Homo sapiens, UniProt P56817); test: Inhibition of BACE1 in human H4 cells expressing APP751 Swedish mutant assessed as inhibition of amyloid beta 40 or amyloid beta 42 production incubated for 19 hrs by microplate reader analysis; format: cell-based
Salmonella typhimurium = test: Mutagenicity in Salmonella typhimurium by Ames test; format: toxicity, organism-based; details: salmonella enterica subsp. enterica serovar typhimurium
[1] = Plasma protein binding in rat at 1 to 10 mg/kg, po measured at 5 hrs post dose; format: ADME, organism-based; details: read-out: PPB (converted)
[2] = Metabolic stability in mouse liver microsomes assessed as parent compound remaining at 0.5 uM after 10 mins; format: ADME; details: read-out: Stability
[3] = Metabolic stability in rat liver microsomes assessed as parent compound remaining at 0.5 uM after 10 mins; format: ADME; details: read-out: Stability
[4] = Metabolic stability in human liver microsomes assessed as parent compound remaining at 0.5 uM after 10 mins; format: ADME; details: read-out: Stability
[5] = Ratio of drug level in rat brain to plasma at 1 mg/kg, po after 5 hrs; format: ADME, organism-based; details: read-out: BPR
Procedure, shortened: (§1)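 Female rats given a single oral dose in PEG-400/EtOH/Tween 80 (84:15:1). Plasma and brain were collected 5 h postdose, 5 rats per dose, to measure drug exposure and brain Aβ levels. Values are means (n = 5) with SD.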

[6] = Plasma concentration in rat at 10 mg/kg, po after 5 hrs; format: ADME, organism-based; procedure, shortened: as §1
Mus musculus = test: Antialzheimer activity in mouse assessed as reduction in amyloid beta 42 level in brain at 10 mg/kg, po by ELISA relative to control; format: functional
Cytochrome P450 2D6 = Cytochrome P450 2D6 (Homo sapiens, UniProt P10635); test: Inhibition of CYP2D6 (unknown origin) expressed in baculovirus infected insect cells using AMMC as susbtrate incubated for 45 mins by plate reader analysis in presence of NADP+; format: ADME
[7] = Drug level in rat brain at 3 mg/kg, po after 5 hrs; format: ADME, organism-based; details: read-out: Drug uptake; procedure, shortened: as §1
Rattus norvegicus [8] = test: Antialzheimer activity in rat assessed as total plasma concentration required for reduction in amyloid beta (1 to 42) level in brain at 1 to 10 mg/kg, po measured at 5 hrs post dose; format: functional, organism-based
Cytochrome P450 1A2 = target: T1, Cytochrome P450 1A2 (Homo sapiens, UniProt P05177); test: Inhibition of CYP1A2 (unknown origin) expressed in baculovirus infected insect cells using CEC as susbtrate incubated for 45 mins by plate reader analysis in presence of NADP+; format: ADME
T1 sequence (P05177 whole entry): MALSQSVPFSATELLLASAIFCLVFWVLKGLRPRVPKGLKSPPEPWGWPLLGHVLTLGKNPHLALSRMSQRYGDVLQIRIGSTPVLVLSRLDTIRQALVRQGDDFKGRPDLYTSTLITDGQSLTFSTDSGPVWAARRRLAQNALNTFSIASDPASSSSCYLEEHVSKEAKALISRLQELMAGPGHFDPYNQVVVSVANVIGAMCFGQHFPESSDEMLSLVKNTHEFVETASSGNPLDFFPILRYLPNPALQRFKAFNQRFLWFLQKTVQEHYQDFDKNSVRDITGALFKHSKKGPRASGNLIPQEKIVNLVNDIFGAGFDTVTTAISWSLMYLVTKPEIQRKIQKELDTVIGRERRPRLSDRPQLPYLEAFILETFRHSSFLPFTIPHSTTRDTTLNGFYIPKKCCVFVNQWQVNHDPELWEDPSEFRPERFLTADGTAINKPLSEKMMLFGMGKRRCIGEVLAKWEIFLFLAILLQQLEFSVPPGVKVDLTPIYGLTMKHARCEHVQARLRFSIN

Cytochrome P450 2C9 = Cytochrome P450 2C9 (Homo sapiens, UniProt P11712); test: Inhibition of CYP2C9 (unknown origin) expressed in baculovirus infected insect cells using MFC as susbtrate incubated for 45 mins by plate reader analysis in presence of NADP+; format: ADME
Cytochrome P450 3A4 [9] = target: T2, Cytochrome P450 3A4 (Homo sapiens, UniProt P08684); test: Inhibition of CYP3A4 (unknown origin) expressed in baculovirus infected insect cells using benzyloxyresorufin as susbtrate incubated for 45 mins by plate reader analysis in presence of NADP+; format: ADME
[10] = Ratio of drug level in rat brain to plasma at 10 mg/kg, po after 5 hrs; format: ADME, organism-based; details: read-out: BPR; procedure, shortened: as §1
[11] = Drug level in rat brain at 1 mg/kg, po after 5 hrs; format: ADME, organism-based; details: read-out: Drug uptake; procedure, shortened: as §1
[12] = Plasma concentration in rat at 1 mg/kg, po after 5 hrs; format: ADME, organism-based; procedure, shortened: as §1
Plasma [13] = test: Free plasma concentration in rat at 1 to 10 mg/kg, po measured at 5 hrs post dose; format: ADME, organism-based; details: in vivo
[14] = Plasma concentration in rat at 3 mg/kg, po after 5 hrs; format: ADME, organism-based; procedure, shortened: as §1
Rattus norvegicus [15] = test: Antialzheimer activity in po dosed rat assessed as reduction in amyloid beta (1 to 40) level in brain measured at 5 hrs post dose by ELISA; format: functional, organism-based; procedure, shortened: as §1
Rattus norvegicus [16] = test: Antialzheimer activity in po dosed rat assessed as reduction in amyloid beta (1 to 42) level in brain measured at 5 hrs post dose by ELISA; format: functional, organism-based; procedure, shortened: as §1
[17] = Drug level in rat brain at 10 mg/kg, po after 5 hrs; format: ADME, organism-based; details: read-out: Drug uptake; procedure, shortened: as §1
[18] = Ratio of drug level in rat brain to plasma at 3 mg/kg, po after 5 hrs; format: ADME, organism-based; details: read-out: BPR; procedure, shortened: as §1
Cytochrome P450 3A4 [19] = target: T2, Cytochrome P450 3A4; test: Inhibition of CYP3A4 (unknown origin) expressed in baculovirus infected insect cells using BFC as susbtrate incubated for 45 mins by plate reader analysis in presence of NADP+; format: ADME
Cytochrome P450 2C8 = target: T3, Cytochrome P450 2C8 (Homo sapiens, UniProt P10632); test: Inhibition of CYP2C8 (unknown origin); format: ADME
T3 sequence (P10632 whole entry): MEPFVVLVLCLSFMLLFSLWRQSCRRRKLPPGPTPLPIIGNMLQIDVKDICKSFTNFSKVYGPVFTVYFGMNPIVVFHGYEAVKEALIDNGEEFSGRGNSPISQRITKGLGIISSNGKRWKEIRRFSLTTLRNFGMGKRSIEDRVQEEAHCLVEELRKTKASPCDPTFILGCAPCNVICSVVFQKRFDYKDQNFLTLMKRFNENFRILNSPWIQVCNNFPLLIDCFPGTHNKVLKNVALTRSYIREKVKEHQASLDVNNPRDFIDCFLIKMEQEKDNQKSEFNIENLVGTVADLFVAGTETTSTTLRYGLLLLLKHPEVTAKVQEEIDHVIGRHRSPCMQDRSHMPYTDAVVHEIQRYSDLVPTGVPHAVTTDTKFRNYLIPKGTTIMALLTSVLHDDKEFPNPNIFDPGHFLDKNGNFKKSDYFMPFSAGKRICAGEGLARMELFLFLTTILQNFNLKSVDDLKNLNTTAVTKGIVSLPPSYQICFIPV

Rattus norvegicus [20] = test: Antialzheimer activity in po dosed rat assessed as reduction in total amyloid beta level in brain measured at 5 hrs post dose by ELISA; format: functional, organism-based; procedure, shortened: as §1
Cytochrome P450 2C19 = Cytochrome P450 2C19 (Homo sapiens, UniProt P33261); test: Inhibition of CYP2C19 (unknown origin) expressed in baculovirus infected insect cells using CEC as susbtrate incubated for 45 mins by plate reader analysis in presence of NADP+; format: ADME
Plasma [21] = test: Drug metabolism in mouse plasma assessed as (4S,6S)-4-(5-amino-2,3-difluorophenyl)-6-(3,5-dimethylisoxazol-4-yl)-4-methyl-5,6-dihydro-4H-1,3-thiazin-2-amine formation at 10 mg/kg, po after 3 hrs; format: ADME, organism-based; details: in vivo
Rattus norvegicus [22] = test: Antialzheimer activity in rat assessed as free drug concentration in plasma required for reduction in amyloid beta (1 to 42) level in brain at 1 to 10 mg/kg, po measured at 5 hrs post dose; format: functional, organism-based
Rattus norvegicus [23] = test: Antialzheimer activity in rat assessed as reduction in amyloid beta level in brain at 30 mg/kg, po measured at 5 hrs post dose by ELISA; format: functional, organism-based

Chain of Beta-secretase 1 (P56817 whole entry): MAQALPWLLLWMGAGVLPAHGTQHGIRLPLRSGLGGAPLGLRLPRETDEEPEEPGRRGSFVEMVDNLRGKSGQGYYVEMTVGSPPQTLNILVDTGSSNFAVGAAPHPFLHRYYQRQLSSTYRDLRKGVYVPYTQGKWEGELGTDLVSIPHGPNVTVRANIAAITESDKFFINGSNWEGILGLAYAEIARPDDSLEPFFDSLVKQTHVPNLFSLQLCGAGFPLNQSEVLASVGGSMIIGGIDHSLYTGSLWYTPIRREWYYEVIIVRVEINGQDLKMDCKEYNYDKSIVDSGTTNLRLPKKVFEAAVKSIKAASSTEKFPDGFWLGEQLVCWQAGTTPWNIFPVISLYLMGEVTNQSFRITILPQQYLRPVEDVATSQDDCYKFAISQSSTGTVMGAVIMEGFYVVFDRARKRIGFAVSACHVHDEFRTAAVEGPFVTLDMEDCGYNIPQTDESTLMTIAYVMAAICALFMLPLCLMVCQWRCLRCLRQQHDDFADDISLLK
T2 sequence (P08684 whole entry): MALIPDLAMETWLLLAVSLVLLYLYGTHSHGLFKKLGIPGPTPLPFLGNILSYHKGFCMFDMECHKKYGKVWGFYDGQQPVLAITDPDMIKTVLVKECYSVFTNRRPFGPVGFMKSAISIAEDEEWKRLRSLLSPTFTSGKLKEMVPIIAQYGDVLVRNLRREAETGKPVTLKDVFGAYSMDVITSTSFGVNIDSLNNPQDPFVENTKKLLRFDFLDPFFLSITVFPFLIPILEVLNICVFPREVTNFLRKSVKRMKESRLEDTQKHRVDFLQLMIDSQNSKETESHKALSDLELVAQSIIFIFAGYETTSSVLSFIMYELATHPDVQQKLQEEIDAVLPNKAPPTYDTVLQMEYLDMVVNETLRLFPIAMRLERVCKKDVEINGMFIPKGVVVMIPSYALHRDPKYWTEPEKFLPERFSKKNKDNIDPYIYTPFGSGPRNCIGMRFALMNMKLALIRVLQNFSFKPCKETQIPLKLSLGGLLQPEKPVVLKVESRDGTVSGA
Chain of Cytochrome P450 2C19 (P33261 whole entry): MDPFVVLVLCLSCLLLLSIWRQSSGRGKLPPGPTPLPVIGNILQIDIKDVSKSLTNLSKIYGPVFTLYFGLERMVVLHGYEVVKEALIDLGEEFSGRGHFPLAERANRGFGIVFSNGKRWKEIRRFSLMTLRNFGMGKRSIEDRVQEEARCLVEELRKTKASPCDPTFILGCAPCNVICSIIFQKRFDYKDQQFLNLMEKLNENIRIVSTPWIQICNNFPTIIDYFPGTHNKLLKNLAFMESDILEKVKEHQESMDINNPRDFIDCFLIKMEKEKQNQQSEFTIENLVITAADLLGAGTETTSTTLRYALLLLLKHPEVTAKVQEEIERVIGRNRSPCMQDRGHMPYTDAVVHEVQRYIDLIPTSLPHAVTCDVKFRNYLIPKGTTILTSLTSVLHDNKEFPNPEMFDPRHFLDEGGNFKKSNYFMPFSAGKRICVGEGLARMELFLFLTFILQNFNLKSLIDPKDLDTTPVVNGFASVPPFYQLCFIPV
Chain of Cytochrome P450 2C9 (P11712 whole entry): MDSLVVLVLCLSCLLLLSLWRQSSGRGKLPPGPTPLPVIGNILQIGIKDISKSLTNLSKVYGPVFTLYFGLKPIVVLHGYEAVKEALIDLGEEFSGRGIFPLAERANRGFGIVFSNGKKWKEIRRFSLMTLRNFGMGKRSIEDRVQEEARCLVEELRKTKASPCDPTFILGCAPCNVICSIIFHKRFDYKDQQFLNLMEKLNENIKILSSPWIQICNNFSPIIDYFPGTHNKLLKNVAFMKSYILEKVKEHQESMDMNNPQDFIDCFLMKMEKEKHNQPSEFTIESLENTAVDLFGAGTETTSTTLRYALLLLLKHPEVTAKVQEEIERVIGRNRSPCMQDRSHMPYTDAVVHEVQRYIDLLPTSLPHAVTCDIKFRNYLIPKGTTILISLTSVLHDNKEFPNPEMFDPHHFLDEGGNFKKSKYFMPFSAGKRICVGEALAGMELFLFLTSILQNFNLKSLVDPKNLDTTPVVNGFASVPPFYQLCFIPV
Chain of Cytochrome P450 2D6 (P10635 whole entry): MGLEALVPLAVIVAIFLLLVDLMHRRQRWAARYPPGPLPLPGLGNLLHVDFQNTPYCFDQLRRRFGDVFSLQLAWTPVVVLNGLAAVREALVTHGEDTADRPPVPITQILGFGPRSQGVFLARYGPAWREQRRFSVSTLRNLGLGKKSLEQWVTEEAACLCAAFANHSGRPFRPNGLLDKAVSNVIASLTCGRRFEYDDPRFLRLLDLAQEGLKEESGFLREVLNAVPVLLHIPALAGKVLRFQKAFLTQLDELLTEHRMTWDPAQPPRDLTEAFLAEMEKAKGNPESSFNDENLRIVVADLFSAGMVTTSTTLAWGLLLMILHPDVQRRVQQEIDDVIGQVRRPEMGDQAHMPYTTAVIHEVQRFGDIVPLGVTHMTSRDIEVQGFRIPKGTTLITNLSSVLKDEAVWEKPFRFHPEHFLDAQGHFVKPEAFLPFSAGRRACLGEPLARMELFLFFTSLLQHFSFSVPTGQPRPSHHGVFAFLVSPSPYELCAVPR

Compound: Cc1oncc1[C@]1(C)C[C@@H](c2cc(-c3cncnc3)c(F)cc2F)N=C(N)S1 (racemic)
IC50 (Beta-secretase 1): 180 nM

Compound: Cc1noc(C)c1[C@@H]1C[C@@](C)(c2cc(N)cc(F)c2F)N=C(N)S1
Activity (Salmonella typhimurium): Non-toxic
fraction unbound at 5 h [1]: 0.05

Compound: Cc1noc(C)c1[C@]1(C)C[C@@H](c2cc(-c3cncnc3)c(F)cc2F)N=C(N)S1 (relative stereo)
IC50 (Beta-secretase 1): 3700 nM

Compound: COc1ccc([C@@H]2C[C@@H](c3cccc(-c4cncnc4)c3)N=C(N)S2)cc1OC
IC50 (Beta-secretase 1): 1100 nM

Compound: COc1ccc([C@@H]2C[C@@H](c3cc(-c4cncnc4)c(F)cc3F)N=C(N)S2)cc1OC
IC50 (Beta-secretase 1): 290 nM

Compound: Cc1noc(C)c1[C@@H]1C[C@@](C)(c2cc(-c3cncnc3)c(F)cc2F)N=C(N)S1
inhibition (Rattus norvegicus [23]): Active
remaining at 10 min, 0.5 µM [2]: 48%
remaining at 10 min, 0.5 µM [3]: 49%
remaining at 10 min, 0.5 µM [4]: 23%

The remaining compounds from weak to strong by IC50 (Beta-secretase 1), led by results:

remaining at 10 min, 0.5 µM [2]: 38%
remaining at 10 min, 0.5 µM [3]: 43%
remaining at 10 min, 0.5 µM [4]: 38%
IC50 (Beta-secretase 1): 160 nM
Compound: Cc1noc(C)c1[C@@H]1C[C@@](C)(c2cccc(NC(=O)c3ccc(Cl)cn3)c2F)N=C(N)S1

IC50 (Beta-secretase 1): 70 nM
Compound: Cc1noc(C)c1[C@@H]1C[C@@H](c2cc(-c3cncnc3)c(F)cc2F)N=C(N)S1

remaining at 10 min, 0.5 µM [2]: 75%
remaining at 10 min, 0.5 µM [3]: 76%
remaining at 10 min, 0.5 µM [4]: 78%
IC50 (Beta-secretase 1): 31 nM
Compound: Cc1noc(C)c1[C@@H]1C[C@@](C)(c2cc(NC(=O)c3ccc(Cl)cn3)c(F)cc2F)N=C(N)S1

IC50 (Beta-secretase 1): 5 nM
Compound: Cc1noc(C)c1[C@@H]1C[C@@H](c2cc(NC(=O)c3ccc(Cl)cn3)ccc2F)N=C(N)S1

remaining at 10 min, 0.5 µM [2]: 13%
remaining at 10 min, 0.5 µM [3]: 26%
remaining at 10 min, 0.5 µM [4]: 39%
IC50 (Beta-secretase 1): 2.3 nM
Compound: Cc1noc(C)c1[C@@H]1C[C@@](C)(c2cc(F)cc(NC(=O)c3ccc(Cl)cn3)c2)N=C(N)S1

Kp at 5 h [5]: 0.44
concentration at 5 h [6]: 1500 nM
IC50 (Cytochrome P450 2D6): > 20000 nM
concentration at 5 h [7]: 160 nM
EC50 (Rattus norvegicus [8]): 260 nM
IC50 (Cytochrome P450 1A2): > 20000 nM
IC50 (Cytochrome P450 2C9): > 20000 nM
IC50 (Cytochrome P450 3A4 [9]): > 20000 nM
Kp at 5 h [10]: 0.3
remaining at 10 min, 0.5 µM [2]: 74%
concentration at 5 h [11]: 67 nM
concentration at 5 h [12]: 150 nM
Cp(f) (Plasma [13]): 13 nM
concentration at 5 h [14]: 360 nM
concentration at 5 h [17]: 420 nM
Kp at 5 h [18]: 0.46
remaining at 10 min, 0.5 µM [3]: 69%
IC50 (Cytochrome P450 3A4 [19]): > 20000 nM
IC50 (Cytochrome P450 2C8): 5000 nM
remaining at 10 min, 0.5 µM [4]: 81%
IC50 (Cytochrome P450 2C19): > 20000 nM
IC50 (Beta-secretase 1): 0.9 nM
Drug metabolism (Plasma [21]): metabolite_detected
EC50 (Rattus norvegicus [22]): 13 nM
Compound: COc1cnc(C(=O)Nc2cc(F)c(F)c([C@]3(C)C[C@@H](c4c(C)noc4C)SC(N)=N3)c2)cn1
inhibition in vivo at 10 mg/kg (Mus musculus): 85%
inhibition (Rattus norvegicus [15]): Dose-dependent effect
inhibition (Rattus norvegicus [16]): Dose-dependent effect
inhibition (Rattus norvegicus [20]): Dose-dependent effect

remaining at 10 min, 0.5 µM [2]: 58%
remaining at 10 min, 0.5 µM [3]: 63%
remaining at 10 min, 0.5 µM [4]: 87%
IC50 (Beta-secretase 1): 0.7 nM
Compound: Cc1noc(C)c1[C@@H]1C[C@@](C)(c2cc(NC(=O)c3ccc(Cl)cn3)cc(F)c2F)N=C(N)S1
